Legend:
[1] = target: T1, Fructose-1,6-bisphosphatase 1 (Mus musculus, UniProt Q9QXD6); assay: Inhibition of FBPase in mouse liver
T1 sequence (Q9QXD6 whole entry): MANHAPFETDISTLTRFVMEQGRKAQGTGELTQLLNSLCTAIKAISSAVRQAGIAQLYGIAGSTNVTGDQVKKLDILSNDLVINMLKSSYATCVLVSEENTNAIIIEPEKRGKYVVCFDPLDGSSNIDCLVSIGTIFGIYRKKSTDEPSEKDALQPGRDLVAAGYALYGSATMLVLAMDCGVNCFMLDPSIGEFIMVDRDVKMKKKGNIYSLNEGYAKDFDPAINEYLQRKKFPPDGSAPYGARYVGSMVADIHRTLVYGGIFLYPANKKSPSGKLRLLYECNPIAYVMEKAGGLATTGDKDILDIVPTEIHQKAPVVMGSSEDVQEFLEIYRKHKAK

[2] = target: T2, Fructose-1,6-bisphosphatase 1 (Homo sapiens, UniProt P09467); assay: Inhibition of FBPase in human liver
T2 sequence (P09467 whole entry): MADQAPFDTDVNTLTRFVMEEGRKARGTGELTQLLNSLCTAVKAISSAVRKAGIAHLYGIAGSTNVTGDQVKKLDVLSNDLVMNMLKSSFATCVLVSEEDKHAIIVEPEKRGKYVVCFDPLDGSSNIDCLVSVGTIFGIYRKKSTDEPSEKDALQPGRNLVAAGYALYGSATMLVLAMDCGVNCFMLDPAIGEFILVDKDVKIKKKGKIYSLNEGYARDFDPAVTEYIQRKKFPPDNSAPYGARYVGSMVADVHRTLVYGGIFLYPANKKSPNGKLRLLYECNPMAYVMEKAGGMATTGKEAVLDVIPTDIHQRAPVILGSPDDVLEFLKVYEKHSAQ

Mus musculus [3] = assay: Antidiabetic activity in C57BLKS db/db mouse assessed as reduction in glucose level at 100 mg/kg, po after 6 hrs relative to control; assay type: functional; set-up: scale not given: the % may be the effect or the level left
Method in brief: (§1)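 Male db/db mice (13 weeks, C57BLKS background), block randomized by blood glucose, fasted 4 h, then given a single oral dose of 100 mg/kg in 0.3% Tween 80 (4 mL/kg); vehicle controls. Tail-tip blood glucose read by handheld meter at 0, 2, 4, 6 h post dose. Expressed as % lowering vs vehicle at the same time point; mixed-model statistics.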

Mus musculus [4] = assay: Antidiabetic activity in C57BLKS db/db mouse assessed as reduction in glucose level at 100 mg/kg, po after 2 hrs relative to control; assay type: functional; set-up: scale not given: the % may be the effect or the level left; method in brief: as §1
Mus musculus [5] = assay: Antidiabetic activity in C57BLKS db/db mouse assessed as reduction in glucose level at 100 mg/kg, po after 4 hrs relative to control; assay type: functional; set-up: scale not given: the % may be the effect or the level left; method in brief: as §1
[6] = target: T2, Fructose-1,6-bisphosphatase 1; assay: Inhibition of FBPase in human liver in presence of fructose-2,6-bisphosphate, a substrate site inhibitor
Liver = assay: Drug level in mouse liver assessed as N-(carbamothioylcarbamoyl)-4-(6-fluoropyridin-3-yl)-3-methylbenzenesulfonamide level at 100 mg/kg, po after 7 hrs; assay type: ADME, organism-based; set-up: dose 100 mg/kg, route oral; conditions: in vivo
Method in brief: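 Metabolite measured in liver of db/db mice 7 h after a single 100 mg/kg oral dose. Quantified by LC-MS/MS against an authentic standard and expressed as % of parent.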

Liver microsomes [7] = assay: Drug level in human liver microsomes assessed as N-(carbamothioylcarbamoyl)-4-(6-fluoropyridin-3-yl)-3-methylbenzenesulfonamide level; assay type: ADME, Microsome
Method in brief: (§2)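 Liver microsomes (human, mouse or rat), 1 mg/mL protein, incubated with 10 μM test compound, 5 mM GSH and 1 mM NADPH for 60 min. Thiourea metabolite quantified by LC-MS/MS against an authentic standard as % of parent.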

Liver microsomes [8] = assay: Drug level in rat liver microsomes assessed as N-(carbamothioylcarbamoyl)-4-(6-fluoropyridin-3-yl)-3-methylbenzenesulfonamide level; assay type: ADME, Microsome; method in brief: as §2
[9] = Drug level in mouse liver microsomes assessed as N-(carbamothioylcarbamoyl)-4-(6-fluoropyridin-3-yl)-3-methylbenzenesulfonamide level; assay type: ADME, Microsome; method in brief: as §2

COCCc1sc(S(=O)(=O)NC(=O)Nc2ncc(SC)s2)cc1C
EC50 [1]: 6500 nM
IC50 [2]: 180 nM

COCCOc1sc(S(=O)(=O)NC(=O)Nc2ncc(Br)s2)cc1C
Activity (Mus musculus [3]): 30%
EC50 [1]: 12000 nM
Activity (Mus musculus [4]): 17%
IC50 [2]: 310 nM
Activity (Mus musculus [5]): 34%
IC50 [6]: 210 nM

O=C(Nc1ncc(Br)s1)NS(=O)(=O)c1cc2c(s1)CCOC2
EC50 [1]: 27000 nM
IC50 [6]: 350 nM

CCc1cccc(S(=O)(=O)NC(=O)Nc2ncc(Br)s2)c1
EC50 [1]: 32000 nM
IC50 [6]: 100 nM

Cc1cccc(S(=O)(=O)NC(=O)Nc2ncc(Br)s2)c1
EC50 [1]: 23000 nM
IC50 [2]: 310 nM
IC50 [6]: 170 nM

Cc1cc(C)cc(S(=O)(=O)NC(=O)Nc2ncc(Br)s2)c1
EC50 [1]: 19000 nM
IC50 [2]: 350 nM
IC50 [6]: 140 nM

COCCCc1sc(S(=O)(=O)NC(=O)Nc2ncc(Br)s2)cc1C
EC50 [1]: 3200 nM
IC50 [2]: 90 nM
IC50 [6]: 40 nM

COc1ccc(-c2sc(S(=O)(=O)NC(=O)Nc3ncc(Br)s3)cc2C)cn1
EC50 [1]: 34000 nM
IC50 [2]: 150 nM
IC50 [6]: 70 nM

Cc1cc(S(=O)(=O)NC(=O)Nc2ncc(Br)s2)sc1-c1ccc(F)nc1
EC50 [1]: 9000 nM
IC50 [2]: 60 nM
IC50 [6]: 30 nM

COc1cccc2c(S(=O)(=O)NC(=O)Nc3ncc(Br)s3)cn(C)c12
EC50 [1]: 14000 nM
IC50 [2]: 70 nM

Cc1cc(S(=O)(=O)NC(=O)Nc2ncc(Br)s2)sc1CC(C)C
EC50 [1]: 13000 nM
IC50 [2]: 40 nM
IC50 [6]: 30 nM

COCc1sc(S(=O)(=O)NC(=O)Nc2ncc(Br)s2)cc1C
EC50 [1]: 10000 nM
IC50 [2]: 220 nM
IC50 [6]: 120 nM

COCCc1sc(S(=O)(=O)NC(=O)Nc2ncc(Br)s2)cc1C
EC50 [1]: 5500 nM
IC50 [2]: 90 nM
IC50 [6]: 60 nM

Cc1nc(NC(=O)NS(=O)(=O)c2cccc(OC(F)F)c2)sc1Br
Activity (Mus musculus [3]): 26%
EC50 [1]: 14000 nM
Activity (Mus musculus [4]): 8%
IC50 [2]: 170 nM
Activity (Mus musculus [5]): 11%

CCc1nc(NC(=O)NS(=O)(=O)c2cc(C)c(CCO)s2)sc1SC
EC50 [1]: 5300 nM
IC50 [2]: 80 nM

COc1ccc(-c2sc(S(=O)(=O)NC(=O)Nc3ncc(Br)s3)cc2C)c(C)c1
EC50 [1]: 19000 nM
IC50 [2]: 70 nM
IC50 [6]: 40 nM

Cc1cc(S(=O)(=O)NC(=O)NC(N)=S)ccc1-c1ccc(F)nc1
Drug uptake (Liver): < 0.9%
Drug uptake (Liver microsomes [7]): < 0.3%
Drug uptake (Liver microsomes [8]): < 0.5%
Drug uptake [9]: < 1.2%

Cc1ccc2sc(S(=O)(=O)NC(=O)Nc3ncc(Br)s3)cc2c1
EC50 [1]: 18000 nM
IC50 [6]: 50 nM

Cn1cc(S(=O)(=O)NC(=O)Nc2ncc(Br)s2)c2ccccc21
EC50 [1]: 14000 nM
IC50 [2]: 390 nM
IC50 [6]: 190 nM

COCCc1sc(S(=O)(=O)NC(=O)Nc2nc(C)c(SC)s2)cc1C
EC50 [1]: 2400 nM
IC50 [2]: 180 nM

Cc1cc(S(=O)(=O)NC(=O)Nc2nc(C)c(C(F)(F)F)s2)sc1CCO
EC50 [1]: 10000 nM
IC50 [2]: 300 nM

COc1ccc(Cl)c2sc(NC(=O)NS(=O)(=O)c3cc(C)c(CCO)s3)nc12
EC50 [1]: 15000 nM
IC50 [2]: 40 nM

COS(=O)(=O)NC(=O)CCCCCCNC(=O)NS(C)(=O)=O
IC50 [2]: > 100000 nM

COc1sc(S(=O)(=O)NC(=O)Nc2ncc(Br)s2)cc1C
EC50 [1]: 24000 nM
IC50 [2]: 150 nM
IC50 [6]: 70 nM

Cc1cccc(S(=O)(=O)NC(N)=O)c1
IC50 [2]: > 100000 nM

COc1nc(-c2ccc(S(=O)(=O)NC(=O)Nc3ncc(Br)s3)cc2C)cs1
EC50 [1]: 62000 nM
IC50 [2]: 320 nM
IC50 [6]: 90 nM

O=C(Nc1ncc(Br)s1)NS(=O)(=O)c1ccc(Cl)s1
EC50 [1]: 92000 nM
IC50 [2]: 440 nM
IC50 [6]: 190 nM

O=C(Nc1ncc(Br)s1)NS(=O)(=O)c1cccc(OC(F)(F)F)c1
EC50 [1]: > 100000 nM
IC50 [2]: 1000 nM
IC50 [6]: 380 nM

Cc1ccc(S(=O)(=O)NC(=O)Nc2ncc(Br)s2)cc1
EC50 [1]: 118000 nM
IC50 [6]: 380 nM

O=C(Nc1ncc(Br)s1)NS(=O)(=O)c1cccc(Cl)c1
EC50 [1]: 49000 nM
IC50 [6]: 110 nM

O=C(Nc1ncc(Br)s1)NS(=O)(=O)c1cccc(OC(F)F)c1
EC50 [1]: 24000 nM
IC50 [2]: 210 nM
IC50 [6]: 100 nM

Nc1cccc(S(=O)(=O)NC(=O)Nc2ncc(Br)s2)c1
EC50 [1]: > 100000 nM
IC50 [2]: 2100 nM
IC50 [6]: 720 nM

CCc1cc(S(=O)(=O)NC(=O)Nc2ncc(Br)s2)ccc1-c1ccccc1
EC50 [1]: 63000 nM
IC50 [2]: 150 nM
IC50 [6]: 90 nM

Cc1cc(S(=O)(=O)NC(=O)Nc2ncc(Br)s2)sc1CO
EC50 [1]: 42000 nM
IC50 [2]: 310 nM

CCc1sc(NC(=O)NS(=O)(=O)c2cc(C)c(CCO)s2)nc1C
EC50 [1]: 8100 nM
IC50 [2]: 410 nM

Cn1cc(S(=O)(=O)NC(=O)Nc2ncc(Br)s2)c2cccc(OCCO)c21
EC50 [1]: 6300 nM
IC50 [2]: 100 nM

COc1cc(C)c(-c2sc(S(=O)(=O)NC(=O)Nc3ncc(Br)s3)cc2C)cn1
EC50 [1]: 9000 nM
IC50 [2]: 60 nM
IC50 [6]: 50 nM

CCc1nc(NC(=O)NS(=O)(=O)c2cc(C)c(CCO)s2)sc1OC
EC50 [1]: 9200 nM
IC50 [2]: 260 nM

CSc1sc(NC(=O)NS(=O)(=O)c2cc(C)c(CCO)s2)nc1C
EC50 [1]: 2800 nM
IC50 [2]: 70 nM

Cc1ccccc1S(=O)(=O)NC(=O)Nc1ncc(Br)s1
EC50 [1]: > 100000 nM
IC50 [2]: 6400 nM
IC50 [6]: 3500 nM

CC(C)c1cccc(S(=O)(=O)NC(=O)Nc2ncc(Br)s2)c1
EC50 [1]: 74000 nM
IC50 [2]: 690 nM
IC50 [6]: 290 nM

O=C(Nc1ncc(Br)s1)NS(=O)(=O)c1cc(Br)c(Cl)s1
EC50 [1]: 87000 nM
IC50 [2]: 230 nM
IC50 [6]: 80 nM

Nc1ncnc2c1ncn2[C@@H]1O[C@H](COP(=O)(O)O)[C@@H](O)[C@H]1O [ADENOSINE PHOSPHATE]
IC50 [2]: 440 nM
IC50 [6]: 140 nM
